Measured values: ChEMBL document CHEMBL4513216, “Probing the Open Global Health Chemical Diversity Library for Multistage-Active Starting Points for Next-Generation Antimalarials” (ACS Infect Dis, 2020)

Assay: Toxicity liver stage against HepG2, at 10uM
Format: cell-based
Parameters: test concentration 10 uM, cell line HepG2-A16-CD81EGFP
Conditions: human, HepG2-A16-CD81EGFP cells; read-out: INHIBITION
Outline: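 Uninfected HepG2-A16-CD81EGFP cells, 3 × 10^3 per well, 1536-well, plated on prespotted compound at 10 μM final, parasite-free screening media added to match infected plates; puromycin 10 μM positive, DMSO 0.5% negative; run in parallel with 48 h PbLuc assay at 37 °C, 5% CO2; viability by CellTiter-Glo luminescence, normalized to controls.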
`CC1(C(=O)N2CCOCC2)CN(Cc2ccccc2F)CCO1` (stereo unspecified) showed a cytotoxicity at 10 µM of 2.03%.
`CC(C)Cn1cnnc1C1CCCN1C(=O)OC(C)(C)C` (stereo unspecified) showed a cytotoxicity at 10 µM of 0.514%.
Molecule `c1csc(-c2nc(CNC3CCc4ncnn4C3)cs2)c1` (stereo unspecified) has a cytotoxicity at 10 µM of 2.07%.
`Cc1ccc(CN2CCN(c3cc(NCCO)ncn3)CC2CCO)o1` (stereo unspecified) gave a cytotoxicity at 10 µM of 7.11%.
`CN1CCC(Cc2nc(-c3cnccn3)n(C3CCS(=O)(=O)C3)n2)CC1` (stereo unspecified) gave a cytotoxicity at 10 µM of -2.64%.
For `O=c1c2c[nH]c(N3CCOCC3)nc-2cn1C1CCS(=O)(=O)C1` (stereo unspecified), the cytotoxicity at 10 µM was 3.41%.
`CS(=O)(=O)N1CCC(c2ccncn2)CC1` gave a cytotoxicity at 10 µM of 6.77%.
Molecule `Cc1cc(C)c2nc(CNCCNS(C)(=O)=O)cc(O)c2c1` has a cytotoxicity at 10 µM of 0.145%.
Molecule `Cc1cc(C)c2c(c1)C(NCc1c(C)nn(C)c1N(C)C)CCO2` (stereo unspecified) has a cytotoxicity at 10 µM of -4.07%.
Work on `Cc1cnc(NC(=O)C(C)Oc2ccc3c(c2)OCO3)s1` (stereo unspecified) yielded a cytotoxicity at 10 µM of -5.22%.
Work on `CCc1nc2n(n1)CC(NCc1nc3ccccc3nc1C)CC2` (stereo unspecified) yielded a cytotoxicity at 10 µM of -141%.
For `Cc1nc(C)n(CC2CN(c3nnc(C)c(C)c3C#N)CCO2)n1` (stereo unspecified), the cytotoxicity at 10 µM was -0.00964%.
For `CS(=O)(=O)N1CC[C@H]2O[C@@H](C(=O)NCc3ccco3)CC[C@H]21`, the cytotoxicity at 10 µM was 4.23%.
For `Cc1nc(C)n(CC2CCCN(CCc3ccccc3)C2)n1` (stereo unspecified), the cytotoxicity at 10 µM was -3.12%.
With `CN1CC2(CCN(C(=O)c3cccc(-n4cccn4)c3)CC2)OC1=O` the cytotoxicity at 10 µM was 4.5%.
Work on `CC(=O)Nc1cccc2c1ccn2CC(=O)Nc1ncc[nH]1` yielded a cytotoxicity at 10 µM of 5.83%.
Molecule `CC(C)N(C)Cc1nnc2n1CCCN(c1ncccn1)C2` has a cytotoxicity at 10 µM of 3.24%.
In the case of `Cc1n[nH]c(C)c1-c1cnc(CC2CCCN(S(C)(=O)=O)C2)cn1` (stereo unspecified), the cytotoxicity at 10 µM is reported as -7.3%.
With `Cc1ccccc1CN(CCO)Cc1ncc[nH]1` the cytotoxicity at 10 µM was -3.97%.
Molecule `O=C1NCC2(CCCN(C(=O)Nc3cccc(-c4cscn4)c3)CC2)O1` (stereo unspecified) has a cytotoxicity at 10 µM of -4.54%.
`CCOCc1ccccc1NC(=O)NCC(c1cnn(C)c1)N(C)C` (stereo unspecified) gave a cytotoxicity at 10 µM of 3.96%.
Molecule `CC1=Nc2c(c(=O)[nH]n2C2CCCC2)C(c2cccnc2)S1` (stereo unspecified) has a cytotoxicity at 10 µM of -0.955%.
`O=C(CCc1nccs1)N1CCC(C(=O)O)(c2ccccc2)CC1` showed a cytotoxicity at 10 µM of 1.75%.
For `Cc1c(C(C)NC(=O)Nc2ccccc2F)cnn1C` (stereo unspecified), the cytotoxicity at 10 µM was -45.2%.
In the case of `Cc1noc(C)c1S(=O)(=O)N1CCC(n2cccn2)CC1`, the cytotoxicity at 10 µM is reported as 2.63%.
In the case of `CN(C)C(=O)c1coc(COc2ccccc2)n1`, the cytotoxicity at 10 µM is reported as -7.3%.
`CCN1CCN(Cc2nc(CC(C)C)no2)CC1` showed a cytotoxicity at 10 µM of -23%.
Work on `CC(=O)N1CCC(c2nnc3ccc(C(=O)NC(C)C)cn23)C1` (stereo unspecified) yielded a cytotoxicity at 10 µM of 6.37%.
Work on `NC(=O)C(CNC(=O)CCc1ccccc1)Cc1ccc(F)cc1` (stereo unspecified) yielded a cytotoxicity at 10 µM of 6.62%.
`CN1CCN(c2ccc(NCc3ccsc3)cn2)CC1` gave a cytotoxicity at 10 µM of 2.97%.
For `CCN1CCCC1CNCc1cc2cc(OC)ccc2[nH]c1=O` (stereo unspecified), the cytotoxicity at 10 µM was -10.2%.
Molecule `CN(Cc1cnccn1)C(=O)[C@@]12CNC[C@@H]1CN(Cc1ccccc1)C2` has a cytotoxicity at 10 µM of -2.59%.
`Cc1ncc(CN(C)C(=O)c2ccc(N3CCOCC3)c(F)c2)s1` showed a cytotoxicity at 10 µM of 5.66%.
`CCc1nc(Cn2nc(COC)oc2=O)cs1` gave a cytotoxicity at 10 µM of -43.4%.
Work on `Cc1cncc(C2CCCN(Cc3cccn3C)C2)n1` (stereo unspecified) yielded a cytotoxicity at 10 µM of 8.25%.
In the case of `COCCCn1nnc(C2(NC(=O)c3ccccc3)CCCC2)n1`, the cytotoxicity at 10 µM is reported as 9.24%.
For `CN(C)[C@@H]1CN(Cc2ccoc2)C[C@@H]2CCCO[C@@H]21`, the cytotoxicity at 10 µM was 1.93%.
Work on `Cc1noc(C)c1C(=O)N1CCCN(Cc2cscn2)CC1` yielded a cytotoxicity at 10 µM of -1.56%.
In the case of `COCCN1CCN(Cc2noc(C3CC3)n2)CC1C` (stereo unspecified), the cytotoxicity at 10 µM is reported as 1.43%.
`O=C(NCc1ccccc1CN1CCOCC1)c1ccc(Br)cc1F` gave a cytotoxicity at 10 µM of 12.3%.
Molecule `Cc1cc(N2CCCC2c2cc(Nc3cnccn3)nc(C)n2)ncn1` (stereo unspecified) has a cytotoxicity at 10 µM of -14%.
For `CCc1nc(NCC2CCCN(C(=O)C3CC3)C2)c2cnn(C)c2n1` (stereo unspecified), the cytotoxicity at 10 µM was 1.14%.
`Cc1ccnn1-c1ccc(C(=O)N2CCCC(n3ccnc3)C2)cc1` (stereo unspecified) gave a cytotoxicity at 10 µM of -18.2%.
Work on `COCCNc1nc2c(c(NCc3cnc(C)cn3)n1)CCNCC2` yielded a cytotoxicity at 10 µM of -0.106%.
For `Cc1ccccc1OCC(O)CN1CCC(Cn2cccn2)CC1` (stereo unspecified), the cytotoxicity at 10 µM was -0.972%.
For `COCC(=O)N1CC[C@H]2C[C@H](C)O[C@@H]2C1`, the cytotoxicity at 10 µM was -0.877%.
Molecule `CCc1nc(-c2ccc(NC(=O)N3CCC4(CC3)OCCO4)cc2)no1` has a cytotoxicity at 10 µM of 7.27%.
`Cc1csc(C(Cc2ccsc2)NC(=O)c2cc(=O)n(C)c(=O)n2C)n1` (stereo unspecified) gave a cytotoxicity at 10 µM of -12.3%.
For `O=C(NC1CCC1)[C@@H]1CCO[C@@H]2CCN(C3CCCC3)C[C@@H]21`, the cytotoxicity at 10 µM was 11.4%.
With `COc1ccc(CNC(=O)N(Cc2ccc(F)cc2F)C2CC2)cn1` the cytotoxicity at 10 µM was -6.67%.
Work on `CC1CC(=O)c2cc(C(=O)N3CCN(C)CC3)c(=O)[nH]c2C1` (stereo unspecified) yielded a cytotoxicity at 10 µM of -6.32%.
`Cc1cc(NC2CCN(c3ccccc3)C2)n2ncnc2n1` (stereo unspecified) showed a cytotoxicity at 10 µM of 14.7%.
`CCC(=O)N1CCN(C(=O)c2ccc(COC)o2)[C@H]2CS(=O)(=O)C[C@H]21` gave a cytotoxicity at 10 µM of -10.9%.
`OCc1cn([C@@H]2c3ccccc3C3(CCNCC3)[C@H]2O)nn1` gave a cytotoxicity at 10 µM of -3.45%.
Work on `CN(C)S(=O)(=O)N1CCC2(CC1)CC(OCC1CC1)CO2` (stereo unspecified) yielded a cytotoxicity at 10 µM of -2.37%.
In the case of `N#Cc1ccc(CN2C[C@@H](F)[C@@H](OCc3nc4cnccc4[nH]3)C2)cc1`, the cytotoxicity at 10 µM is reported as -3.67%.
For `CCc1noc(CN2CCOC3(CCCC3)C2)n1`, the cytotoxicity at 10 µM was -3.54%.
`Cc1ccc(OCCN(C)Cc2nc3c(cnn3C)c(=O)[nH]2)cc1` gave a cytotoxicity at 10 µM of -3.44%.
`Cc1ccccc1CCC1CCCN(Cc2nnc(-c3ccco3)o2)C1` (stereo unspecified) gave a cytotoxicity at 10 µM of -116%.
For `COc1ccc2nc(C3CC3)cc(C(=O)NCC(=O)N(C)C)c2c1`, the cytotoxicity at 10 µM was -3.41%.
Work on `CC(=O)N1CC2(CCN(S(=O)(=O)N(C)C)CC2)C2(CCNC2=O)C1` (stereo unspecified) yielded a cytotoxicity at 10 µM of -6.9%.
`COc1coc(C(=O)Nc2nc(C)cs2)cc1=O` gave a cytotoxicity at 10 µM of -3.96%.
`CCCS(=O)(=O)N1C[C@@H](Oc2ccccn2)[C@H]2OCCC[C@H]21` gave a cytotoxicity at 10 µM of 0.516%.
With `CCOCC(O)CN1CCN(C(=O)c2cc(C)ccc2F)CC1` (stereo unspecified) the cytotoxicity at 10 µM was 5.71%.
In the case of `CC(C)C(=O)N(C)Cc1nnc2n1CCCCC2`, the cytotoxicity at 10 µM is reported as -8.2%.
Work on `CCOc1cc(C(=O)N(C)C)ccc1NC(=O)c1ccsc1` yielded a cytotoxicity at 10 µM of -0.587%.
`Nc1nccnc1C(=O)NC1CCN(Cc2ccccc2)C1` (stereo unspecified) gave a cytotoxicity at 10 µM of 11.9%.
Molecule `Cc1csc(CCCNC(C)CC(=O)Nc2cccc(C)c2C)n1` (stereo unspecified) has a cytotoxicity at 10 µM of 5.76%.
For `CC(C)c1cc(C(=O)N2CCCC(Cn3cc(CO)nn3)C2)on1` (stereo unspecified), the cytotoxicity at 10 µM was -6.27%.
`CCOC(=O)[C@@H]1[C@@H](c2ccccc2)CN2CCN(S(C)(=O)=O)C[C@H]12` showed a cytotoxicity at 10 µM of 0.227%.
Work on `Cc1nn(C)cc1C(=O)N1CCCN(C2Cc3ccccc3C2)CC1` yielded a cytotoxicity at 10 µM of -3.16%.
`CC(O)CN1CCN(C(=O)CN(C)c2ccc(Cl)cn2)CC1` (stereo unspecified) showed a cytotoxicity at 10 µM of -1.95%.
`CC(C)OCCCNC(=O)CN1C=Nc2ccccc2S1(=O)=O` showed a cytotoxicity at 10 µM of -5.44%.
For `OC1(CN2CCC(Cc3ncccn3)CC2)CCOCC1`, the cytotoxicity at 10 µM was 16.6%.
In the case of `CCn1ncnc1C(C)Nc1cc(C)c2ccc(SC)cc2n1` (stereo unspecified), the cytotoxicity at 10 µM is reported as -0.995%.
`Cc1nc(COC[C@H]2CC[C@H]3[C@H](CCN3C(N)=O)O2)cs1` showed a cytotoxicity at 10 µM of -81.2%.
`Cn1cnc2c1C(COCC1CCOCC1)CN(Cc1ccccn1)C2` (stereo unspecified) showed a cytotoxicity at 10 µM of -78.2%.
With `Cc1cn2c(n1)CCC(NC(=O)c1c[nH]c(C)n1)C2` (stereo unspecified) the cytotoxicity at 10 µM was -0.361%.
With `O=C(Cc1ccc2c(c1)CCC2)N1CCCC1Cn1cccn1` (stereo unspecified) the cytotoxicity at 10 µM was -139%.
In the case of `Cc1nc(C)n(CC2CCCN2Cc2nc(-c3cccs3)no2)n1` (stereo unspecified), the cytotoxicity at 10 µM is reported as -4.02%.
Molecule `CC(C)Oc1ccc(CNC(=O)C2CCS(=O)(=O)C2)cn1` (stereo unspecified) has a cytotoxicity at 10 µM of 0.788%.
